Key:
[1] = stability of CM156 in rat plasma QC samples under various storage conditions; type: in vitro ADME; settings: for stability in rat plasma: 10, 400 and 3000 ng/mL
Procedure, shortened: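 Blank rat plasma was spiked to QC levels of 10, 400 and 3000 ng/mL, six replicates each. Conditions were three freeze–thaw cycles (−20 °C 24 h, thaw at room temperature, refreeze 12–24 h), room temperature for 12 h, −20 °C for 1 month, and autosampler reinjection after 24 h at 25 °C. Samples were chloroform-extracted with aripiprazole internal standard, analysed by UPLC/MS, and compared with fresh QCs.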

sigma-1 receptors = settings: sigma-1 and sigma-2 in the nanomolar and subnanomolar range; cited from earlier work
[2] = stability of stock solutions; type: physicochemical
[3] = pilot intravenous pharmacokinetic study in rats; type: in vivo; settings: male, Sprague-Dawley, rat, plasma, 5 mg/kg
Procedure, shortened: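 Six male Sprague-Dawley rats (180–200 g) with right jugular vein cannulas, fasted 12 h before and 4 h after dosing. Single 5 mg/kg i.v. bolus in saline (0.2 µm filtered) via cannula, flushed with heparinized saline. Plasma from centrifuged blood (10,000 × g, 20 min, 4 °C) held at −20 °C. Chloroform extraction with aripiprazole internal standard. HILIC UPLC/MS in SIR mode (m/z 390; IS 448). Mean ± SD, n = 6.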

sigma-2 receptors = settings: sigma-1 and sigma-2 in the nanomolar and subnanomolar range; cited from earlier work
[4] = test system: cocaine induced behaviors; settings: cited from earlier work
effects of cocaine = settings: cited from earlier work
sigma receptors = settings: cited from earlier work
[5] = rat plasma, long term for 30 days (−20 °C), spiked 10 ng/mL
[6] = rat plasma, long term for 30 days (−20 °C), spiked 400 ng/mL
[7] = rat plasma, short term for 12 h (25 °C), spiked 10 ng/mL
[8] = rat plasma, short term for 12 h (25 °C), spiked 400 ng/mL
[9] = rat plasma, three freeze thaw cycles, spiked 400 ng/mL
[10] = rat plasma, three freeze thaw cycles, spiked 3000 ng/mL
[11] = reconstituted samples, auto sampler for 24 h (25 °C), spiked 10 ng/mL
[12] = reconstituted samples, auto sampler for 24 h (25 °C), spiked 400 ng/mL
[13] = reconstituted samples, auto sampler for 24 h (25 °C), spiked 3000 ng/mL

S=c1sc2ccccc2n1CCCCN1CCN(C2CCCCC2)CC1 [CM156, 3-(4-(4-cyclohexylpiperazin-1-yl)butyl)benzo[d]thiazole-2(3H)-thione]
stability in rat plasma ([1]; during three freeze/thaw cycles): stable | Measured concentration [1, 5]: 11.2 ± 0.9 ng/mL | RE (relative error) [1, 5]: 12.8% | Measured concentration [1, 6]: 394.8 ± 17.8 ng/mL | RE (relative error) [1, 6]: −1.3% | Measured concentration ([1]; rat plasma, long term for 30 days (−20 °C), spiked 3000 ng/mL): 2879.4 ± 243.1 ng/mL | Measured concentration [1, 7]: 8.6 ± 0.7 ng/mL | RE (relative error) [1, 7]: −12.3% | Measured concentration [1, 8]: 403.6 ± 9.2 ng/mL | RE (relative error) [1, 8]: 2.3% | Measured concentration ([1]; rat plasma, short term for 12 h (25 °C), spiked 3000 ng/mL): 2879.4 ± 145.2 ng/mL | Measured concentration ([1]; rat plasma, three freeze thaw cycles, spiked 10 ng/mL): 9.2 ± 1.1 ng/mL | Measured concentration [1, 9]: 406.4 ± 8.8 ng/mL | RE (relative error) [1, 9]: 1.6% | Measured concentration [1, 10]: 2879.4 ± 209.8 ng/mL | RE (relative error) [1, 10]: −4.0% | Measured concentration [1, 11]: 10.0 ± 0.2 ng/mL | RE (relative error) [1, 11]: 2.2% | Measured concentration [1, 12]: 404.4 ± 4.7 ng/mL | RE (relative error) [1, 12]: 1.1% | Measured concentration [1, 13]: 2901.1 ± 59.2 ng/mL | RE (relative error) [1, 13]: −3.3% | stability in rat plasma ([1]; stored at room temperature for 12 h): stable | stability in rat plasma ([1]; stored at −20 °C for 1 month): stable | stability in reconstituted samples ([1]; stored for 24 h in the autosampler at 25 °C): stable | affinity for sigma-1 receptors (sigma-1 receptors): high affinity | stock solution stability ([2]; one week at −20 °C): stable | time stock solution is stable ([2]; room temperature): at least 6 h | AUC(0-inf) [3]: 802 ng·h/mL | Cmax [3]: 1300 ± 200 ng/mL | MRT [3]: 1.5 h | Vd [3]: 9.6 ± 1.4 L/kg | clearance [3]: 103 mL/min/kg | half-life ([3]; Elimination half-life (t1/2), rats, single intravenous dose of 5 mg/kg, n = 6, mean ± SD): 1.1 ± 0.4 h | affinity for sigma-2 receptors (sigma-2 receptors): high affinity | cocaine induced place conditioning behaviors [4]: significantly attenuate | expression of cocaine induced behavioral sensitization [4]: significantly attenuate

CN(CCc1ccc(Cl)c(Cl)c1)CCN1CCCC1 [BD 1008]
convulsions of cocaine (effects of cocaine): attenuation | locomotor stimulant effects of cocaine (effects of cocaine): blockade | rewarding effects of cocaine (effects of cocaine): attenuation

COC(=O)[C@H]1[C@@H](OC(=O)c2ccccc2)C[C@@H]2CC[C@H]1N2C [cocaine]
affinity for sigma receptors (sigma receptors): about 2 µm
